Screening data as filed in PubChem.
STAT3 inh – inhibitors of IL-6 induced STAT3 signaling; inhibition, % at 5.5 µM; AID 862; U3A cells, IL-6 STAT3-luciferase reporter, luminescence; host cell line lacks STAT1; actives 0.89% (n = 190,000);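 active = inhibition above the mean inhibition across all screened compounds plus 3 SD, cut at about 44% in these data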
STAT1 act – activators of IFN-gamma induced STAT1 signaling; NIH 3T3 STAT1-luciferase reporter, luminescence; 100% = IFN-gamma alone, no compound; activation (% of control), % at 5.5 µM; actives 2.6% (n = 200,000);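 active = activation above the screen-wide mean activation plus 3 SD, cut at about 130% in these data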
FLuc act counter – affects firefly luciferase, flagging false hits in luciferase stimulation screens. P08659. ATPlite luciferase biochemical, luminescence, 10 min; 0 = ATP-free wells, 1 = DMSO control. activation factor at 10 µM. 200,000 tested, under 10 active. AID 1027;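 active = luciferase activation factor, scaled between plate controls, of at least 2 with compound at 10 µM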
Target sequence (P08659 whole entry, looked up): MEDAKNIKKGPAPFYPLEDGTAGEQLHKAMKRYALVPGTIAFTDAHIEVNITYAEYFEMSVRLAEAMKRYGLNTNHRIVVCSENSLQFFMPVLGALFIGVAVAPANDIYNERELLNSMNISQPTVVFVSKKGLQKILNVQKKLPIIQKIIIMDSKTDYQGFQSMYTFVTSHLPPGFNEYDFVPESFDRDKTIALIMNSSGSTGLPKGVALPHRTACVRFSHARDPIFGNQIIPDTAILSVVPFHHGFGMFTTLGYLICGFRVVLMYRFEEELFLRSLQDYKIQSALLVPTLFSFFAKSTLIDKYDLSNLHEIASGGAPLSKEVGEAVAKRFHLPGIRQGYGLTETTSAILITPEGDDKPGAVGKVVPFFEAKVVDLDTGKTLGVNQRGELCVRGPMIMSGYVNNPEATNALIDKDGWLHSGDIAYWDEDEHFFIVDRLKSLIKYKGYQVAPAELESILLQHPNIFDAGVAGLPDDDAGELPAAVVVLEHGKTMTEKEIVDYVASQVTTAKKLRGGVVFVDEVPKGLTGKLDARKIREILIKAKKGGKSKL
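Assay system: Luciferase/luciferin detection reagent, cell-free biochemical luciferase assay / Read-out: luciferase activation / Benchmarks: No-ATP low control, compound-free enzyme-plus-ATP high control / Medium: PBS buffer for ATP / Detection: luminescence measurement of luciferase light output / Schedule: 10 min at ambient temperature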
STAT3 act – activators of IL-6 induced STAT3 signaling. U3A cells, IL-6 STAT3-luciferase reporter, luminescence; 100% = signal with IL-6 EC80 alone. activation (% of control), % at 5.6 µM. actives 0.91% (n = 190,000);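 active = activation above the screen-wide mean of compound activation plus 3 SD, cut at about 130% in these data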
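Material: STAT3-luciferase reporter U3A cells. Controls: IL-6-treated wells, 100% activation. Read-out: % activation versus median of IL-6-stimulated wells. Probe or stimulus: IL-6 stimulus at 33 ng/mL final. Timing: compound 1 h, then IL-6 6 h at 37 °C. Signal: reporter luminescence signal.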
STAT1 inh – STAT1 signaling inhibition. NIH 3T3 STAT1-luciferase reporter, IFN-gamma, luminescence. inhibition, % at 5.5 µM. actives 0.35% (n = 200,000). AID 920;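 active = inhibition above a set limit, the mean inhibition across all tested compounds plus 3 SD, cut at about 34% in these data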
FLuc inhib CS – Photinus pyralis luciferase inhibition counter-screen | P08659 | actives 1.5% (n = 200,000) | ATPLite firefly luciferase biochemical luminescence, 10 min | inhibition, % at 10 µM | AID 1006;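 active = inhibition above about 50% when tested at 10 µM, limit read from the data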
Each line names hits and unclear results; the compound was inactive in the other large screens. Shown are actives, neighbours in structure and some others; about 4.9% of the full set was active somewhere.

Cc1cnc(C(=O)Nc2cccc(S(=O)(=O)N(C)C)c2)cn1	none
Cc1ccccc1-c1noc(-c2cccs2)n1	STAT1 act 143
CCc1sc(/C=C(/C#N)C(N)=S)cc1[N+](=O)[O-]	none
COc1ccc(/C=N/c2c(-c3ccco3)nc3ccccn23)cc1OC	FLuc inhib CS 79.6
CCOC(=O)c1[nH]c2c(c1-c1ccc(OC)cc1)C(=O)CC(c1ccc(OC)c(OC)c1)C2 (stereo not drawn)	none
CC1CCc2onc(C(=O)O)c2C1 (stereo not drawn)	none
Cc1ccc(NC(=O)/C=C/c2ccc(Cl)cc2)nc1	STAT1 act 137, STAT3 act 140
CCN(Cc1ccncc1)Cc1cn(C)nc1-c1ccc(Oc2ccccc2)cc1	none
COc1ccccc1-c1nnn(C/C(N)=N/O)n1	none
Cc1cc(N/N=C/c2ccncc2)nc2ccccc12	STAT1 act 147
O=[N+]([O-])c1ccc2sc(SCc3nc4ccccn4c3Br)nc2c1	none
CC(=O)c1ccc(NC(=O)c2cnn3ccccc23)cc1	STAT3 inh 82.9, STAT1 inh 85.5
N#C/C(=C/c1ccc(N2CCOCC2)o1)c1nc2ccccc2[nH]1	STAT1 act 149, FLuc inhib CS 82
c1ccc2c(C3=NNC(=NC4CC4)SC3)c[nH]c2c1	FLuc inhib CS 53
Cc1cccc(-n2ncc3c(NCCCO)ncnc32)c1	STAT1 act 140.6, FLuc inhib CS 52.7
Fc1ccc(N2CCN(Cc3cnc(Cl)s3)CC2)cc1	none
COc1ccc(C(=O)N2CCN(C(=O)Cc3ccccc3)CC2)cc1	none
C/C(=N\NC(=O)c1ccc(=O)[nH]n1)c1cccnc1	none
O=C(CCNc1ccc(F)c(Cl)c1)c1ccco1	none
CCOC(=O)c1sc2nc3c(SCC(=O)O)cc(C(=O)c4ccccc4O)cn3c(=O)c2c1C	FLuc inhib CS 79
COc1ccc(OCC(=O)N2N=C(C)CC2(O)C(F)(F)F)cc1 (stereo not drawn)	none
CCn1c(-c2cc(-c3cccc(OC)c3)nc3ccccc23)n[nH]c1=S	none
CCN(CC)c1ccc(/C=N/NC(=O)c2cnccn2)cc1	STAT1 act 132.5, FLuc inhib CS 66.2
CC1N/C(=C\C(=O)c2ccccc2)N(O)C1(C)C (stereo not drawn)	STAT1 act 134.0, FLuc inhib CS 63.3
O=C(CNC(=O)c1cccs1)N/N=C/c1c[nH]c2ccccc12	none
O=C(CSc1nnc2ccccn12)c1ccc(Cl)cc1	none
CCOC(=O)c1ccc(NC(=O)Oc2ccccc2)cc1	none
Cc1cccc(OCCOCCSc2ncccn2)c1	none
Cc1ccc(C(=O)COC(=O)c2cn3ccccc3n2)cc1	none
CN=Cc1nc(-c2ccccc2)oc1O	none
O=C(Nc1nnc(SCC(=O)N2CCOCC2)s1)c1ccccc1	FLuc inhib CS 92
C/C(=N\Nc1nc(-c2ccccc2)cs1)c1cccs1	STAT1 act 145.1
O=C(O/N=C1\CCCc2ccccc21)C1CC1	none
CCc1ccc2oc(-c3cccc(N)c3)nc2c1	FLuc inhib CS 86
COc1cccc(CSc2nc3ccccc3[nH]2)c1	FLuc inhib CS 67
COc1cc(/C=N/NC(=O)c2ccoc2C)cc(OC)c1O	STAT1 act 135
Cc1nc(C/C(=N\N)c2ccc(O)cc2O)cs1	none
CCn1cc(-c2csc(N)n2)c(C)n1	none
COc1ccc(-n2cnc3scc(-c4ccccc4)c3c2=O)cc1	none
O=C(CCCN1CCOCC1)c1ccc2c(c1)OCCO2	STAT1 act 142
COc1cc(/C=N/N2CCOCC2)ccc1OCc1ccc(Cl)cc1	STAT1 act 139.8
Cc1cccc(NC(=S)N2CCC(C(N)=O)(N3CCCCC3)CC2)c1C	none
CCOc1cc(-c2nc(-c3ccccc3OC)no2)cc(OCC)c1OCC	none
N#C/C(=C\c1ccc(OCc2ccccc2)cc1)C(N)=O	STAT1 act 130.1
O=C(COc1ccccc1)Nc1ccc(Cl)cc1Cl	STAT1 act 133.7, FLuc inhib CS 50.4
Cc1ccnc(NC(=S)NC(=O)/C=C/c2ccco2)c1	STAT1 act 144
CC1(CC(=O)N/N=C/c2cc3c(cc2Br)OCO3)OCCO1	none
CC(=O)/C=C/c1ccc(C)o1	none
O=c1cc(-c2ccccc2)nc2nc(-c3ccco3)[nH]n12	FLuc inhib CS 72.5
CN(C)c1cccc(C(=O)N/N=C/c2ccsc2)c1	FLuc inhib CS 90
Cc1ccc(-c2nc3ccc(Cl)cc3n2OC(C)C(=O)O)cc1 (stereo not drawn)	STAT1 act 141
Brc1ccc(-c2nnc(-c3cccc(Br)c3)o2)cc1	none
Cc1ccc(Cn2c(SCC(=O)NCC3CCCO3)nc3c2c(=O)n(C)c(=O)n3C)cc1 (stereo not drawn)	none
O=c1ccc2ccc(Oc3ccc([N+](=O)[O-])cc3[N+](=O)[O-])cc2o1	none
S=C(Nc1ccccc1)c1nc2ccccc2s1	STAT1 act 137.5
Cn1c(/C=N/NC(=O)c2ccccc2)nc2ccccc21	none
CCOc1ccc(-c2ccc(SCC(=O)Nc3nnc(CC)s3)nn2)cc1	FLuc inhib CS 65.3
Cc1csc(=NC(=O)c2ccccc2)n1C	none
C/C(=N/NC(=O)C(O)(c1ccccc1)c1ccccc1)c1ccc([N+](=O)[O-])o1	none
O=C(Nc1ccc(F)cc1)/C(Cl)=C/c1ccccc1	STAT1 act 150
CC(C)NC(=S)N/N=C/c1ccc2c(c1)OCCO2	FLuc inhib CS 76
CCOCCCNc1ccc(-c2ccccc2)nn1	STAT1 act 140.2
O=C(NCC1OCCCN1S(=O)(=O)c1cc(F)ccc1F)C(=O)NC1CCCCCC1 (stereo not drawn)	STAT1 act 138
Cc1nn(C)c(Cl)c1CN1CCN(CC(C)C)C(CCO)C1 (stereo not drawn)	none
Cc1cc(=O)oc2cc(OCC(=O)N3CCCC(C)C3)ccc12 (stereo not drawn)	none
O=C(O)c1cc2c(N3CCC(Cc4ccccc4)CC3)ncnc2s1	none
COc1ccc(-n2c(C)cc(C3=NNC(=NC4CC4)SC3)c2C)cc1	STAT1 inh 62
Cc1cc2nc(-c3ccc(SCC(=O)Nc4ccc(S(=O)(=O)N5CCCC5)cc4)nc3)[nH]c2cc1C	STAT1 act 140, FLuc inhib CS 72
Cc1occc1C(=O)NNC(=O)C1CCCCC1	none
Cn1cc(/C=N/n2cnc3scc(-c4ccc(Cl)cc4)c3c2=O)c2ccccc21	STAT3 act 135
